Assay results: ChEMBL document CHEMBL4130411, “Arylthiazole antibiotics targeting intracellular methicillin-resistant Staphylococcus aureus (MRSA) that interfere with bacterial cell wall synthesis” (Eur J Med Chem, 2017)
In brackets after ≈: the same amount, converted by molar mass. Activity calls are given as the source filed them. No cut-off for these calls is given here.

Experiments:
Staphylococcus aureus [1] = assay: Antibacterial activity against methicillin-resistant Staphylococcus aureus NRS123 (USA400) after 20 hrs by broth microdilution assay; format: functional
Staphylococcus aureus [2] = assay: Antibacterial activity against methicillin-resistant Staphylococcus aureus USA100 NRS382 after 20 hrs by broth microdilution assay; format: functional; settings: USA100 NRS382, 20 h
Staphylococcus aureus [3] = assay: Antibacterial activity against methicillin-resistant Staphylococcus aureus USA200 NRS383 after 20 hrs by broth microdilution assay; format: functional; settings: USA200 NRS383, 20 h
Staphylococcus aureus [4] = assay: Antibacterial activity against methicillin-resistant Staphylococcus aureus USA300 NRS384 after 20 hrs by broth microdilution assay; format: functional; settings: USA300 NRS384, 20 h
Staphylococcus aureus [5] = assay: Antibacterial activity against vancomycin-resistant Staphylococcus aureus isolate 10 after 20 hrs by broth microdilution assay; format: functional; settings: isolate 10, 20 h
Staphylococcus aureus [6] = assay: Bactericidal activity against methicillin-resistant Staphylococcus aureus NRS123 (USA400) incubated for 20 hrs followed by replating on tryptic soy agar plates and further incubated for 18 hrs by broth microdilution assay; format: functional
Staphylococcus aureus [7] = assay: Bactericidal activity against methicillin-resistant Staphylococcus aureus USA100 NRS382 incubated for 20 hrs followed by replating on tryptic soy agar plates and further incubated for 18 hrs by broth microdilution assay; format: functional
Staphylococcus aureus [8] = assay: Bactericidal activity against methicillin-resistant Staphylococcus aureus USA200 NRS383 incubated for 20 hrs followed by replating on tryptic soy agar plates and further incubated for 18 hrs by broth microdilution assay; format: functional
Staphylococcus aureus [9] = assay: Bactericidal activity against methicillin-resistant Staphylococcus aureus USA300 NRS384 incubated for 20 hrs followed by replating on tryptic soy agar plates and further incubated for 18 hrs by broth microdilution assay; format: functional
Staphylococcus aureus [10] = assay: Bactericidal activity against vancomycin-resistant Staphylococcus aureus isolate 10 incubated for 20 hrs followed by replating on tryptic soy agar plates and further incubated for 18 hrs by broth microdilution assay; format: functional
How it was run: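 From MIC wells without visible growth, an aliquot was spotted onto Tryptic soy agar and incubated at 37 °C for at least 18 h; MBC = lowest concentration inhibiting 99.9% of bacterial growth.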

Staphylococcus aureus [11] = assay: Bactericidal activity against Staphylococcus aureus RN4220 NRS107 incubated for 20 hrs followed by replating on tryptic soy agar plates and further incubated for 18 hrs by broth microdilution assay; format: functional
Staphylococcus aureus [12] = assay: Bactericidal activity against vancomycin-resistant Staphylococcus aureus isolate 4 incubated for 20 hrs followed by replating on tryptic soy agar plates and further incubated for 18 hrs by broth microdilution assay; format: functional
[13] = Intrinsic clearance in human liver microsomes in presence of NADPH by LC-MS/MS analysis; format: ADME, microsome; settings: read-out: CLH
How it was run: (§1)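 Human liver microsomal protein was incubated in duplicate at 37 °C in 100 mM potassium phosphate, 2 mM NADPH, 3 mM MgCl2, pH 7.4. Samples were taken at 0, 10, 20, 40 and 60 min and stopped with ice-cold methanol containing an internal standard. Half-life was derived from depletion. CLint = ln(2)/(T1/2 × microsomal protein concentration).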

[14] = Half life in human liver microsomes in presence of NADPH by LC-MS/MS analysis; format: ADME, microsome; settings: liver microsomes; how it was run: as §1
[15] = Half life in human liver microsomes in absence of NADPH by LC-MS/MS analysis; format: ADME, microsome
How it was run: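 Human liver microsomes were incubated in duplicate at 37 °C in 100 mM potassium phosphate with 3 mM MgCl2, pH 7.4, without NADPH to detect NADPH-free degradation. Aliquots were taken at 0, 10, 20, 40 and 60 min and quenched in ice-cold methanol containing an internal standard, then held at least 10 min at -20 °C before water was added. Half-life was taken from compound depletion.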

Bacillus subtilis [16] = assay: Inhibition of cell wall biosynthesis in Bacillus subtilis assessed as induction of large bulges formation at 1.875 ug/ml incubated for 2 hrs by FM-4-64 staining based assay; format: functional, organism-based
How it was run: (§2)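 B. subtilis grown in LB at 37 °C to OD600 ~0.2, then treated with or without the osmotic stabiliser MSM for 2 h; stained with FM 4-64 (1 µg/mL, membranes), DAPI (1 µg/mL, DNA) and SYTOX Green (1 µg/mL, lysis); imaged by deconvolution fluorescence microscopy.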

Bacillus subtilis [17] = assay: Inhibition of cell wall biosynthesis in Bacillus subtilis assessed as induction of formation of misshapen cells at 1.875 ug/ml incubated for 2 hrs by FM-4-64 staining based assay; format: functional, organism-based; how it was run: as §2
Staphylococcus aureus [18] = assay: Antibacterial activity against Staphylococcus aureus RN4220 NRS107 after 20 hrs by broth microdilution assay; format: functional; settings: RN4220 NRS107, 20 h
Staphylococcus aureus [19] = assay: Antibacterial activity against vancomycin-resistant Staphylococcus aureus isolate 4 after 20 hrs by broth microdilution assay; format: functional; settings: isolate 4, 20 h
Staphylococcus aureus [20] = assay: Bactericidal activity against methicillin-resistant Staphylococcus aureus NRS123 (USA400) assessed as time required for complete bacterial elimination after 24 hrs by time-kill assay; format: functional
Staphylococcus aureus [21] = assay: Antibacterial activity against methicillin-resistant Staphylococcus aureus NRS123 (USA400) infected in mouse J774 cells assessed as reduction in bacterial colony forming units at 16 ug/ml after 24 hrs relative to control; format: functional
How it was run: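 J774 macrophages in DMEM + 10% FBS, 37 °C, 5% CO2, infected with USA400 at MOI ~100:1; after 1 h, gentamicin (50 µg/mL) wash; agent at 16 µg/mL in triplicate; at time point, gentamicin wash, lysis in 0.1% Triton X-100, serial dilution, TSA plating 18-22 h at 37 °C; % CFU/mL reduction versus untreated; t-test.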

Staphylococcus aureus [22] = assay: Antibacterial activity against methicillin-resistant Staphylococcus aureus USA300 NRS384 infected in Caenorhabditis elegans AU37 assessed as reduction in bacterial burden at 20 ug/ml after 18 hrs by microscopic analysis; format: functional
Staphylococcus aureus [23] = assay: Inhibition of cell wall synthesis in Staphylococcus aureus RN4220 NRS107 assessed as UDP-N-acetylmuramyl pentapeptide formation at 10 times MIC incubated for 30 mins by HPLC-MS analysis; format: functional, organism-based
Bacillus subtilis [24] = assay: Inhibition of cell wall biosynthesis in Bacillus subtilis assessed as induction of large bulges formation at 37.5 ug/ml incubated for 2 hrs by FM-4-64 staining based assay; format: functional, organism-based
How it was run: (§3)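 B. subtilis was grown in LB at 37 °C to OD600 ~0.2, then treated for 2 h with or without the osmotic stabiliser MSM. Cells were stained with FM 4-64 (1 µg/mL, membranes), DAPI (1 µg/mL, DNA) and SYTOX Green (1 µg/mL, lysis). Morphology was scored by deconvolution fluorescence microscopy against untreated cells.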

Bacillus subtilis [25] = assay: Inhibition of cell wall biosynthesis in Bacillus subtilis assessed as induction of formation of misshapen cells at 37.5 ug/ml incubated for 2 hrs by FM-4-64 staining based assay; format: functional, organism-based; how it was run: as §3

| SMILES | MIC (Staphylococcus aureus [1]) [µg/mL] | MIC (Staphylococcus aureus [4]) [µg/mL] | MIC (Staphylococcus aureus [5]) [µg/mL] | MBC (Staphylococcus aureus [6]) [µg/mL] | MBC (Staphylococcus aureus [7]) [µg/mL] | MBC (Staphylococcus aureus [8]) [µg/mL] | MBC (Staphylococcus aureus [9]) [µg/mL] | MBC (Staphylococcus aureus [10]) [µg/mL] | MBC (Staphylococcus aureus [11]) [µg/mL] | also measured |
| --- | --- | --- | --- | --- | --- | --- | --- | --- | --- | --- |
| Cc1nc(-c2ccc3ccccc3c2)sc1-c1cnc(-c2cccnc2)s1 | 16 (≈ 41.5 µM) | 16 (≈ 41.5 µM) | 16 (≈ 41.5 µM) | > 64 | > 64 | > 64 | 64 (≈ 166 µM) | 16 (≈ 41.5 µM) |  | MIC (Staphylococcus aureus [2]): 8 µg/mL (≈ 20.8 µM); MIC (Staphylococcus aureus [3]): 8 µg/mL (≈ 20.8 µM) |
| CC(=O)NC[C@H]1CN(c2ccc(N3CCOCC3)c(F)c2)C(=O)O1 [LINEZOLID] |  |  |  | 32 (≈ 94.9 µM) | 16 (≈ 47.4 µM) | 32 (≈ 94.9 µM) | 16 (≈ 47.4 µM) | 16 (≈ 47.4 µM) | 32 (≈ 94.9 µM) | MBC (Staphylococcus aureus [12]): 8 µg/mL (≈ 23.7 µM) |
| Cc1nc(-c2ccc3ccccc3c2)sc1-c1cnc(N)s1 | > 64 | > 64 | > 64 | > 64 |  |  | > 64 | > 64 |  |  |
| CCCCc1ccc(-c2nc(C)c(/C(C)=N/NC(=N)N)s2)cc1 |  |  |  |  |  |  |  |  |  | microsomal CLint [13]: 80.3 µL/min/mg; half-life [14]: 28.8 min; t1/2 [15]: > 240 min |
| Cc1onc(-c2ccccc2)c1C(=O)N[C@@H]1C(=O)N2[C@@H]1SC(C)(C)[C@@H]2C(=O)O |  |  |  |  |  |  |  |  |  | inhibition (Bacillus subtilis [16]): Active; inhibition (Bacillus subtilis [17]): Active |
| CCCCc1ccc(-c2nc(C)c(-c3cnc(NN)s3)s2)cc1 | 16 (≈ 46.4 µM) | 16 (≈ 46.4 µM) | > 64 | 16 (≈ 46.4 µM) |  |  | 16 (≈ 46.4 µM) | > 64 | 32 (≈ 92.9 µM) | MIC (Staphylococcus aureus [18]): 16 µg/mL (≈ 46.4 µM) |
| CN[C@H](CC(C)C)C(=O)N[C@H]1C(=O)N[C@@H](CC(N)=O)C(=O)N[C@H]2C(=O)N[C@H]3C(=O)N[C@H](C(=O)N[C@H](C(=O)O)c4cc(O)cc(O)c4-c4cc3ccc4O)[C@H](O)c3ccc(c(Cl)c3)Oc3cc2cc(c3O[C@@H]2O[C@H](CO)[C@@H](O)[C@H](O)[C@H]2O[C@H]2C[C@](C)(N)[C@H](O)[C@H](C)O2)Oc2ccc(cc2Cl)[C@H]1O [VANCOMYCIN] |  |  | ≥ 512 |  |  |  |  | > 512 |  | MIC (Staphylococcus aureus [19]): > 512 µg/mL; Time (Staphylococcus aureus [20]): 24 h; Activity (Staphylococcus aureus [21]): inactive; Activity (Staphylococcus aureus [22]): inactive; inhibition (Staphylococcus aureus [23]): Active |
| Cc1nc(-c2ccc(-c3ccccc3)cc2)sc1-c1cnc(NN)s1 | 16 (≈ 43.9 µM) | 16 (≈ 43.9 µM) | 16 (≈ 43.9 µM) | > 64 | > 64 | > 64 | 64 (≈ 176 µM) | 16 (≈ 43.9 µM) |  | MIC (Staphylococcus aureus [2]): 8 µg/mL (≈ 21.9 µM); MIC (Staphylococcus aureus [3]): 8 µg/mL (≈ 21.9 µM) |
| Cc1nc(-c2ccc(-c3ccccc3)cc2)sc1-c1cnc(-c2cccnc2)s1 | 16 (≈ 38.9 µM) | 16 (≈ 38.9 µM) | 16 (≈ 38.9 µM) | > 64 | > 64 | > 64 | 64 (≈ 156 µM) | 16 (≈ 38.9 µM) |  | MIC (Staphylococcus aureus [2]): 8 µg/mL (≈ 19.4 µM); MIC (Staphylococcus aureus [3]): 8 µg/mL (≈ 19.4 µM) |
| N[C@@H]1CONC1=O |  |  |  |  |  |  |  |  |  | inhibition (Bacillus subtilis [24]): Active; inhibition (Bacillus subtilis [25]): Active |
| Cc1nc(-c2ccc3ccccc3c2)sc1-c1cnc(NN)s1 | 16 (≈ 47.3 µM) | 16 (≈ 47.3 µM) | 16 (≈ 47.3 µM) | > 64 | > 64 | > 64 | 64 (≈ 189 µM) | 16 (≈ 47.3 µM) |  | MIC (Staphylococcus aureus [2]): 8 µg/mL (≈ 23.6 µM); MIC (Staphylococcus aureus [3]): 8 µg/mL (≈ 23.6 µM) |
| CCCCc1ccc(-c2nc(C)c(-c3cnc(-c4cccnc4)s3)s2)cc1 | 16 (≈ 40.9 µM) | 16 (≈ 40.9 µM) | > 64 | 16 (≈ 40.9 µM) |  |  | 16 (≈ 40.9 µM) | > 64 | 32 (≈ 81.7 µM) | MIC (Staphylococcus aureus [18]): 16 µg/mL (≈ 40.9 µM); MIC (Staphylococcus aureus [19]): > 64 µg/mL; MBC (Staphylococcus aureus [12]): > 64 µg/mL |
| CCCCc1ccc(-c2nc(C)c(-c3cnc(NC(=N)N)s3)s2)cc1 | 16 (≈ 43.1 µM) | 16 (≈ 43.1 µM) | 8 (≈ 21.5 µM) | 16 (≈ 43.1 µM) |  |  | 16 (≈ 43.1 µM) | 8 (≈ 21.5 µM) | 32 (≈ 86.1 µM) | MIC (Staphylococcus aureus [18]): 16 µg/mL (≈ 43.1 µM); MIC (Staphylococcus aureus [19]): 8 µg/mL (≈ 21.5 µM); MBC (Staphylococcus aureus [12]): 8 µg/mL (≈ 21.5 µM) |
| CCCCc1ccc(-c2nc(C)c(-c3cnc(N)s3)s2)cc1 | > 64 | > 64 | > 64 | > 64 |  |  | > 64 | > 64 |  |  |
| Cc1nc(-c2ccc(-c3ccccc3)cc2)sc1-c1cnc(NC(=N)N)s1 | 16 (≈ 40.9 µM) | 8 (≈ 20.4 µM) | 8 (≈ 20.4 µM) | 16 (≈ 40.9 µM) |  |  | 16 (≈ 40.9 µM) | 8 (≈ 20.4 µM) | 32 (≈ 81.7 µM) | MIC (Staphylococcus aureus [18]): 16 µg/mL (≈ 40.9 µM); MIC (Staphylococcus aureus [19]): 8 µg/mL (≈ 20.4 µM); MBC (Staphylococcus aureus [12]): 8 µg/mL (≈ 20.4 µM) |
| Cc1nc(-c2ccc(-c3ccccc3)cc2)sc1-c1cnc(N)s1 | > 64 | > 64 | > 64 | > 64 |  |  | > 64 | > 64 |  |  |
